Data on eight substances can be found in article PMC11178347 (Proteoglycan research, 2023).

The subject of series [1] is collagen. The note with it: ref unpublished studies; cited from earlier work.
A short description of series [2]: Circular dichroism secondary structure of GQLY variants. The class given is physicochemical. The note with it: 1 mg/mL, pH 8.5 sodium borate buffer; for Antiparallel / Helix / Others / Parallel / Turn: CD far-UV 190-250 nm, BESTSEL; for Structure difference between variants by CD: SRR-hyd vs GSG-hyd. The essentials: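 Peptides at 1 mg/mL in pH 8.5 sodium borate buffer, quartz cell. Far-UV spectra 190–250 nm, baseline-corrected. Secondary-structure fractions fitted by least squares at each wavelength point, separating antiparallel β-sheet by twist angle and regular from distorted α-helix.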
(Circular dichroism is the unequal absorption of left and right circularly polarised light.)

A short description of series [3]: Peptide association with chondroitin sulfate. The class given is physicochemical. The note with it: for Decrease in peptides associated per disaccharide / Percent Decrease in total peptide associated/GAG: with CS, before vs after 1 M NaCl and 8 M urea wash. The essentials:
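Chondroitin sulfate (10 mg/mL) reacted overnight at pH 4.5 with peptide (theoretical 16% disaccharide substitution) in 0.1 M MES/8 M urea/0.2 wt% NaCl, with EDC 0.5:1 per disaccharide or without EDC. Stopped at pH 8.5, tangential-flow filtered (10 kDa). Agitated 30 min in 1 M NaCl/8 M urea, spin-filtered (10 kDa) and water-exchanged three times. Peptide measured by A280 against standard curves, before and after wash.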

Series [4] can be described thus: SRR-hyd conjugation to GAG backbones. The class given is physicochemical. The note with it: following salt washing. The essentials: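 Heparin, hyaluronic acid, chondroitin sulfate or dermatan sulfate (10 mg/mL) coupled to peptide with EDC (0.5:1 per disaccharide) in 0.1 M MES/8 M urea/0.2 wt% NaCl, pH 4.5, overnight. Quenched at pH 8.5, purified by tangential flow over a 10 kDa membrane, lyophilised. Peptide content from 280 nm absorbance using peptide standard curves, expressed per disaccharide (GAG mass divided by disaccharide mass).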

Series [5] deals with platelet adhesion to immobilized fibrillar collagen. Briefly: Inhibition of platelet adhesion to immobilized fibrillar collagen under flow. It is filed as cell-based. The note with it: even at high concentrations; human whole blood, 1000 s−1. The essentials:
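Flow channels coated with fibrillar type I collagen (100 μg/mL, 1 h, room temperature) and PBS-washed. Channels pre-incubated 1 h with test compound, or with its heparin or peptide component alone, at increasing concentrations, then flushed. Citrated human whole blood, pooled and used within 3 h, stained with Calcein-AM 30 min at 37 °C. Conjugate added to blood, perfused at 1000 s−1. Adherent platelets imaged by fluorescence and normalised to untreated control.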

In series [6] the test system is platelet binding. The note with it: ref Biran & Pond, 2017; Linhardt et al., 2008; cited from earlier work.

Entries after “also recorded” stand apart in the source; their conditions may differ. Ends that are not written are not given here.

GQLYKSILY: the Collagen binding result in series [1] is given as “also binding to collagen”.

In series [2], GQLYKSILYGSGSG-hydrazide returned an Antiparallel of 25.6, a Helix of 6.2, an Others of 53.9 and a Parallel of 0. Also, in series [2], the Turn worked out at 14.3 and the “Structure difference between variants by CD” value is “minimal difference in their structure”. In series [3], the “Decrease in peptides associated per disaccharide” value (shortened to “Decrease … per disaccharide”) is reported as 1.1% and the “Percent Decrease in total peptide associated/GAG” value is recorded as 15%.

Consider GQLYKSILYGSGSGSRR-NH2, for which the “Peptide association with CS, without EDC” value in series [3] (absence of EDC, initial 10 kDa purification) is given as “equivalent”. For the same substance, the “Decrease … per disaccharide” value in series [3] stood at 5.7%.

Take GQLYKSILYGSGSGSRR-hydrazide: in series [2], the Antiparallel is 21.8, the Helix was 5.5, the Others was 59.2 and the Parallel is on record as 0. In series [2], the Turn stood at 13.5 and the “Structure difference between variants by CD” value is “minimal difference in their structure”. In series [3] (after EDC reaction, initial 10 kDa purification), the “Peptide association with CS, with EDC” value is given as “significantly more peptide association when using the SRR-hyd variant compared to the GSG-hyd variant; also recorded: more SRR-hyd associated with CS compared to the SRR-amide variant”. In series [3], the “Decrease … per disaccharide” value is 5.2% and the “Percent Decrease in total peptide associated/GAG” value came out at 32%.

For chondroitin sulfate [CS], the “GQLY (SRR-hyd) conjugation supported by the GAG backbone” value (shortened to “GQLY (SRR-hyd) conjugation supported”) in series [4] is “same intermediate level of GQLY conjugation”.

dermatan sulfate [DS]: the “GQLY (SRR-hyd) conjugation supported” value in series [4] is recorded as “same intermediate level of GQLY conjugation”.

With heparin, the “Platelet inhibition, in words” value in series [5] is reported as “no significant platelet inhibition”. For the same substance, the “GQLY (SRR-hyd) conjugation supported” value in series [4] was “greatest GQLY conjugation”. Further, the Platelet binding suppression entry in series [6] is given as “known to suppress platelet binding”.

hyaluronic acid [HA]: the “GQLY (SRR-hyd) conjugation supported” value in series [4] is “least”.
